pEC50, pIC50: −log10 of the molar value. Calls of active or inactive are those of the source. No cut-off for these calls is given here.
Experiments:
Plasmodium falciparum [1] = assay: Inhibition of Plasmodium falciparum SUB1-mediated rupture of infected human red blood cells at 50 uM after 24 hrs by propidium iodide staining-based FACS analysis
Outline: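 Early schizonts (~36 h post invasion) given 50 µM compound (final) for 24 h at 37 °C, then glutaraldehyde-fixed, Triton-permeabilized and propidium iodide stained. Flow cytometric schizont fraction normalized to DMSO controls.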

Plasmodium falciparum [2] = assay: Displacement of JCP104 from Plasmodium falciparum SUB1 at 50 uM by SDS-PAGE
[3] = molecular target: T1, Preprocathepsin c, putative (Plasmodium falciparum 3D7) (UniProt Q8I0V1); assay: Inhibition of Plasmodium falciparum 3D7 PFL2290w by fluorescence spectrophotometry
T1 sequence (whole entry): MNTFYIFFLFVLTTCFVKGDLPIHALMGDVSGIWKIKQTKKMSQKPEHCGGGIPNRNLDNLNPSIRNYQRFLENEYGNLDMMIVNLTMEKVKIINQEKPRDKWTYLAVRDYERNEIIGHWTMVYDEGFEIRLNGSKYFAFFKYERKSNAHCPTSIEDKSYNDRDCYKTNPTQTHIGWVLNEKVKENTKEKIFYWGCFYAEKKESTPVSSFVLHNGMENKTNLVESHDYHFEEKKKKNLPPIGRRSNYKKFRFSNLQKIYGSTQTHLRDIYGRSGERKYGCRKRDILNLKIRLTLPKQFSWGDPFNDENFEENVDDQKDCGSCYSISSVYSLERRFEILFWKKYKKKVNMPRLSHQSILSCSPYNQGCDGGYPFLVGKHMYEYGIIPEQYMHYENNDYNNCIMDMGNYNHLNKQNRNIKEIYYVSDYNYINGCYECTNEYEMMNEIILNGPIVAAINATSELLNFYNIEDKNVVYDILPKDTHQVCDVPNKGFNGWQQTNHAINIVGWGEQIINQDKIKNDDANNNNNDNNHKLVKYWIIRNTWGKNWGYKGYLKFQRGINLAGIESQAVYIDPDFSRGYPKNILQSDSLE

[4] = molecular target: T2, Probable cathepsin C (Plasmodium falciparum 3D7) (UniProt Q8IIJ9); assay: Inhibition of Plasmodium falciparum 3D7 cathepsin C by fluorescence spectrophotometry
T2 sequence (whole entry): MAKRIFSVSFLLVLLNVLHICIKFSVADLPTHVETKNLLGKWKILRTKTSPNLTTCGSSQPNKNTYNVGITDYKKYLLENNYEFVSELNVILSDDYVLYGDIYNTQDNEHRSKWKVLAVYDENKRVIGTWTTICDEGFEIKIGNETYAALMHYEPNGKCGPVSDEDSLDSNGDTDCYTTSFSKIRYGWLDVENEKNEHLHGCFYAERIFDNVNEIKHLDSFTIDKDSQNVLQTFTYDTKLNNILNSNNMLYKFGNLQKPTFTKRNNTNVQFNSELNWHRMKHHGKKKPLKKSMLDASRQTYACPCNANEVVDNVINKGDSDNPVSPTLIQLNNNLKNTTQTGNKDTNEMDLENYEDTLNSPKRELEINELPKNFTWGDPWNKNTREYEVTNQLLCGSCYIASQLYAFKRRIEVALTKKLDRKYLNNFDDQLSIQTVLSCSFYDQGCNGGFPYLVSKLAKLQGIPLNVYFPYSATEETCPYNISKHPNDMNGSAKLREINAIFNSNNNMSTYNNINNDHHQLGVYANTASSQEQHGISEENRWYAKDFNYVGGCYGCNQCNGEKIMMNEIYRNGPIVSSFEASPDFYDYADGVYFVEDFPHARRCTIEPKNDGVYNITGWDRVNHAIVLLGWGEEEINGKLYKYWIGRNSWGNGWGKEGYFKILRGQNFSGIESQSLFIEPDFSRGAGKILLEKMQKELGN

[5] = molecular target: T3, Protease, putative (Plasmodium falciparum 3D7) (UniProt Q8I1Y2); assay: Inhibition of Plasmodium falciparum 3D7 PFD0230c-mediated rupture of infected human red blood cells at 10 uM after 24 hrs by giemsa staining
T3 sequence (whole entry): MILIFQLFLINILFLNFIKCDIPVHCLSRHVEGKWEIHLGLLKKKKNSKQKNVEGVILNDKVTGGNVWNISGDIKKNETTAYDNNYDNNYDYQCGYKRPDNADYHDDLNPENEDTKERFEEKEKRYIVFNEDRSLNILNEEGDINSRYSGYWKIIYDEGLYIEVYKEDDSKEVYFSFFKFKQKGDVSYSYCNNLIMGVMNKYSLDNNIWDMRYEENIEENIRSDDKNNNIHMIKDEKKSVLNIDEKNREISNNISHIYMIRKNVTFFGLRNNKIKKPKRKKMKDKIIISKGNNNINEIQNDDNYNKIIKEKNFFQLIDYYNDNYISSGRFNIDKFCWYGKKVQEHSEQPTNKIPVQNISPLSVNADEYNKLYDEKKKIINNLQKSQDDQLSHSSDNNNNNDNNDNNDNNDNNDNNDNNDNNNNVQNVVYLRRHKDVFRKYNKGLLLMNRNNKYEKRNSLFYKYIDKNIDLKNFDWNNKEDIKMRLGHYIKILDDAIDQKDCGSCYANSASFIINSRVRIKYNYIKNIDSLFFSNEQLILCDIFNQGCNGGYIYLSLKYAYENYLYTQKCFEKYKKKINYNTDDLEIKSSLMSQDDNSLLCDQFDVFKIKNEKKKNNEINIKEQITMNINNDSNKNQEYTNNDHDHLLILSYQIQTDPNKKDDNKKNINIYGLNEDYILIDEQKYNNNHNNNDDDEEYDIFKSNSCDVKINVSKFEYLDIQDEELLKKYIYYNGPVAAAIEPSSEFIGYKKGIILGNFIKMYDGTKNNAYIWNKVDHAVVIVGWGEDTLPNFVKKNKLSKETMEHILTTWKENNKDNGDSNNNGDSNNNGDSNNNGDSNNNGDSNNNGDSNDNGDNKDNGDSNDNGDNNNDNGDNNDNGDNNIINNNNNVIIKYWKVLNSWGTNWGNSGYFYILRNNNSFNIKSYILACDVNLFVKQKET
Outline: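 Giemsa-stained thin blood films were read from schizonts exposed at 36 h post invasion to 10 µM inhibitor, to assess rupture and morphology.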

[6] = molecular target: T3, Protease, putative (Plasmodium falciparum 3D7); assay: Inhibition of Plasmodium falciparum 3D7 PFD0230c-mediated SERA5 processing at 1 1 to 100 uM after 6 to 8 hrs by SDS-PAGE
Outline: (§1)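 Percoll-enriched schizonts (36–40 h post invasion) treated with inhibitor for 6–8 h in serum-free RPMI. Medium run on 8% SDS-PAGE; schizont pellet solubilized in SDS loading buffer. SERA5 detected by western blot with a monoclonal recognizing the P50 product; PfSUB1 detected with antisera.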

Plasmodium falciparum [7] = assay: Inhibition of Plasmodium falciparum SUB1-mediated SERA5 processing at 1 1 to 100 uM after 6 to 8 hrs by SDS-PAGE; outline: as §1
[8] = molecular target: T3, Protease, putative (Plasmodium falciparum 3D7); assay: Inhibition of Plasmodium falciparum 3D7 PFD0230c-mediated rupture of infected human red blood cells after 24 hrs by propidium iodide staining-based FACS analysis
Outline: (§2)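 Synchronous early schizonts (~36 h post invasion) exposed to inhibitor for 24 h at 37 °C. Cells fixed in 0.05% glutaraldehyde/PBS overnight at 4 °C, permeabilized with 0.25% Triton X-100 and stained with propidium iodide. Flow cytometry gated ring and schizont populations as fractions of total parasitemia, normalized to averaged DMSO wells. Triplicate runs.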

[9] = molecular target: T3, Protease, putative (Plasmodium falciparum 3D7); assay: Inhibition of Plasmodium falciparum 3D7 PFD0230c by fluorescence spectrophotometry
Plasmodium falciparum [10] = assay: Antiplasmodial activity against Plasmodium falciparum schizont infected in human erythrocytes assessed as effect on parasite ring-to-schizont morphology at 1 to 100 uM after 24 by propidium iodide staining-based FACS analysis; assay type: functional, organism-based
Plasmodium falciparum [11] = assay: Antiplasmodial activity against Plasmodium falciparum schizont infected in human erythrocytes assessed as effect on schizont morphology at 1 to 100 uM after 24 by propidium iodide staining-based FACS analysis; assay type: functional, organism-based
Plasmodium falciparum [12] = assay: Antiplasmodial activity against Plasmodium falciparum schizont infected in human erythrocytes assessed as blockade of parasite-mediated rupture of erythrocytes after 24 by propidium iodide staining-based FACS analysis; assay type: functional, organism-based; outline: as §2
[13] = Inhibition of Plasmodium falciparum SUB1 by fluorescence spectrophotometry
Outline: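 Recombinant PfSUB1 cleavage of the fluorogenic peptide substrate pepF1-6R measured over a range of inhibitor concentrations. IC50 taken from the curve fit.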

[14] = Cytotoxicity against african green monkey BSC1 cells after 24 hrs by celltiter glo assay; assay type: cell-based; conditions: chlorocebus aethiops, bsc-1, 24 h
Outline: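 BSC-1 African green monkey kidney epithelial cells exposed to compounds; viability read by CellTiter-Glo luminescence.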

Plasmodium falciparum [15] = assay: Antiplasmodial activity against Plasmodium falciparum schizont infected in human erythrocytes assessed as inhibition of ring-stage parasite growth at 1 to 100 uM after 24 by propidium iodide staining-based FACS analysis; assay type: functional, organism-based
[16] = molecular target: T3, Protease, putative (Plasmodium falciparum 3D7); assay: Inhibition of Plasmodium falciparum 3D7 PFD0230c-mediated rupture of infected human red blood cells at 1 to 100 uM after 24 hrs by propidium iodide staining-based FACS analysis
Outline: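 Schizonts at 36 h post invasion treated in triplicate with 1–100 µM inhibitor for 24 h, then propidium iodide stained and analyzed by flow cytometry. Schizont accumulation is expressed as fold increase over the DMSO control.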

Plasmodium falciparum [17] = assay: Inhibition of Plasmodium falciparum 3D7 falcipain-2 by fluorescence spectrophotometry
[18] = molecular target: T4, Falcipain-3 (Plasmodium falciparum 3D7) (UniProt Q8IIL0); assay: Inhibition of Plasmodium falciparum 3D7 falcipain-3 by fluorescence spectrophotometry
T4 sequence (whole entry): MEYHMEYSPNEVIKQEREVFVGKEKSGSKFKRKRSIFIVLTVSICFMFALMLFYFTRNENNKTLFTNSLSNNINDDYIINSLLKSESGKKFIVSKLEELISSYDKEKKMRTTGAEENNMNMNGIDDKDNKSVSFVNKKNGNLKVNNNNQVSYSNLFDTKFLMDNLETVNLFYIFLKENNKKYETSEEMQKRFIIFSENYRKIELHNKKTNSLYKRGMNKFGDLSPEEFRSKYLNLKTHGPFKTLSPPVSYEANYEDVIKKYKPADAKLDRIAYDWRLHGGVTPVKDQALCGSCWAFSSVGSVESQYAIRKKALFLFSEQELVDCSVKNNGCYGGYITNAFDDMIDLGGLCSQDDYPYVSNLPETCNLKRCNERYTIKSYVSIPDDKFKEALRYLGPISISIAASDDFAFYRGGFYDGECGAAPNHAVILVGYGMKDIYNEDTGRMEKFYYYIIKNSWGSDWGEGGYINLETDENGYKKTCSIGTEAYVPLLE

[19] = molecular target: T5, Cysteine proteinase falcipain-1 (Plasmodium falciparum 3D7) (UniProt Q8I6V0); assay: Inhibition of Plasmodium falciparum 3D7 falcipain-1 by fluorescence spectrophotometry
T5 sequence (whole entry): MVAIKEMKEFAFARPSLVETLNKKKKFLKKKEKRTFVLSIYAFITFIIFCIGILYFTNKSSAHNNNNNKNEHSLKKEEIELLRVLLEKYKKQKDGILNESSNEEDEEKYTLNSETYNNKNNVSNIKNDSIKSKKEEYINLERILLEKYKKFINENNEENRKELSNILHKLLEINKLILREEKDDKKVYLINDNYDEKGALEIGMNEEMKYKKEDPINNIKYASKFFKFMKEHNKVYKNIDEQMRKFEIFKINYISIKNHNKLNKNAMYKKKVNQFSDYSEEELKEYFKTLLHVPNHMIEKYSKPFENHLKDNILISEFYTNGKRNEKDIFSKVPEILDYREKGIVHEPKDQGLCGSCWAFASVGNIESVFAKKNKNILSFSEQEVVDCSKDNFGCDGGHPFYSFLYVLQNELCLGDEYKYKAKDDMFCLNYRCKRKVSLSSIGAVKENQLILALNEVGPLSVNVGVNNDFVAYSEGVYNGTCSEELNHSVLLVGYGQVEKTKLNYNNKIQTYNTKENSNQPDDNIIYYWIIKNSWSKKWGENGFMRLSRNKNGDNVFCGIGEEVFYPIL

With `O=C(CCCC[C@H]1SC[C@H]2NC(=O)N[C@H]21)NCCCCCC(=O)Nc1ccc2c(Cl)c(OCCc3ccccc3)oc(=O)c2c1` the Activity (Plasmodium falciparum [1]) was “Active”, the inhibition (Plasmodium falciparum [1]) was “Active” and the Activity (Plasmodium falciparum [2]) was “Active”.

For `NC(=O)[C@H](Cc1ccc(O)cc1)NC(=O)CCCCCCCCCCS(=O)(=O)/C=C/[C@H](CCc1ccccc1)NC(=O)[C@@H](N)Cc1ccc(O)c([N+](=O)[O-])c1`, the inhibition [3] was “Active” and the inhibition [4] was “Active”.

In the case of `O=C(CCCC[C@H]1SC[C@H]2NC(=O)N[C@H]21)Nc1ccc2c(Cl)c(OCCc3ccccc3)oc(=O)c2c1`, the Activity (Plasmodium falciparum [1]) was “Active”, the inhibition (Plasmodium falciparum [1]) was “Active” and the Activity (Plasmodium falciparum [2]) was “Active”.

With `CCOC(=O)[C@H]1O[C@@H]1C(=O)N[C@H](C(=O)NCCc1ccc(O)cc1)[C@@H](C)CC` the inhibition [5] was “Active”.

With `N[C@@H](Cc1ccc(O)c([N+](=O)[O-])c1)C(=O)N[C@H](/C=C/S(=O)(=O)c1ccccc1)CCc1ccccc1` the inhibition [6] was “Active”, the inhibition (Plasmodium falciparum [7]) was “Active” and the inhibition [5] was “Active”. The inhibition [8] was “Dose-dependent effect” and the inhibition [9] was “Active”.

With `O=C(CCCCCNC(=O)CCCC[C@H]1SC[C@H]2NC(=O)N[C@H]21)NCCCCCC(=O)Nc1ccc2c(Cl)c(OCCc3ccccc3)oc(=O)c2c1` the inhibition [6] was “Active”, the Activity (Plasmodium falciparum [10]) was “inactive” and the Activity (Plasmodium falciparum [11]) was “inactive”. The pEC50 (Plasmodium falciparum [12]) was 4.66, the pIC50 [13] was 4.74 and the inhibition (Plasmodium falciparum [7]) was “Active”. For the same molecule, the Activity [14] was “Non-toxic” and the inhibition (Plasmodium falciparum [15]) was “Active”.

With `O=C(N[C@H](/C=C/S(=O)(=O)c1ccccc1)CCc1ccccc1)C1CCCN1` (stereo not given in full) the inhibition [6] was “Active”, the inhibition [16] was “inactive” and the inhibition (Plasmodium falciparum [17]) was “inactive”. For the same molecule, the inhibition (Plasmodium falciparum [7]) was “Active”, the inhibition [18] was “inactive” and the inhibition [4] was “Active”. The inhibition [5] was “inactive” and the inhibition [19] was “Active”.
